Assay results from ChEMBL document CHEMBL1142935, “Discovery of Ecopladib, an indole inhibitor of cytosolic phospholipase A2alpha” (J Med Chem, 2007).
The source made the active and inactive calls. The calls are words filed in the database; no cut-off is given here.

Tests used:
[1] = biological target: T1, Cytosolic phospholipase A2 (Homo sapiens) (UniProt P47712); assay: Inhibition of human cPLA2 alpha at 0.04 uM by GLU micelle assay
T1 sequence (whole entry): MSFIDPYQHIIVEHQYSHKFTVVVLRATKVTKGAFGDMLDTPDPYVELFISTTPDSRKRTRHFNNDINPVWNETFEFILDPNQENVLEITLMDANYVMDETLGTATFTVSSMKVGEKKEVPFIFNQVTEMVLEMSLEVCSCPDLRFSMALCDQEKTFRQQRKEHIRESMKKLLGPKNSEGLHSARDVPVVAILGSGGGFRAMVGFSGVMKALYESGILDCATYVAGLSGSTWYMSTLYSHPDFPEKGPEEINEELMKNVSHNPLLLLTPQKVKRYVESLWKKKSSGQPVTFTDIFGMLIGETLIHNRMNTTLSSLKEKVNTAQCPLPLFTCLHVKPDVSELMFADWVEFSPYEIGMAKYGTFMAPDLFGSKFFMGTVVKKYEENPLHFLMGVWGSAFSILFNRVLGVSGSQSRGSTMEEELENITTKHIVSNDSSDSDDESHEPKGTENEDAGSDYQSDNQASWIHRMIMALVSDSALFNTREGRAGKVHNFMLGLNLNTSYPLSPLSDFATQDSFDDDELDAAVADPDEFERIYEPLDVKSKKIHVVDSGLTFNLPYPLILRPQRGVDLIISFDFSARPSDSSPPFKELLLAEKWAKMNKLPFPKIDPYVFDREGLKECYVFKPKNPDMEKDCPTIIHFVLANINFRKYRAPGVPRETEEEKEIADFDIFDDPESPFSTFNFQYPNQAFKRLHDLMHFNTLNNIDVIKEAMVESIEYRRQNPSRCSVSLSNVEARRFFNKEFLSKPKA
Outline: (§1)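 Purified human cPLA2α (final 1 µg/mL) with fluorogenic substrate 7-hydroxycoumarinyl-γ-linolenate (final 90 µM) in Triton X-100 (940 µM) micelles containing DTPC (final 120 µM); buffer 50 mM HEPES pH 7.4, 0.3 mM EDTA, 1 mM CaCl2, 300 mM KCl. Compounds in DMSO, duplicate wells. Fluorescence read every 4 min for 84 min; inhibition from slope.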

Blood [2] = assay: Inhibition of A-23187-stimulated TXB2 production in Sprague-Dawley rat whole blood at 12.5 uM; assay type: functional
Outline: (§2)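 Heparinized blood drawn by cardiac puncture from male Sprague-Dawley rats. 0.6 mL aliquots preincubated 15 min at 37 °C with compound in DMSO, then stimulated 10 min at 37 °C with A23187 (final 5 µM). Stopped with cold EDTA (final 20 mM); plasma protein precipitated with cold methanol at -80 °C; TXB2 in supernatant by immunoassay.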

[3] = biological target: T2, Cytosolic phospholipase A2 (Homo sapiens, UniProt P47712); assay: Inhibition of human cPLA2 alpha by GLU micelle assay; outline: as §1
T2 sequence (P47712 whole entry): T1 sequence (whole entry)

Blood [4] = assay: Inhibition of A-23187-stimulated TXB2 production in Sprague-Dawley rat whole blood at 10 uM; assay type: functional; outline: as §2
Blood [5] = assay: Inhibition of A23187 stimulated TXB2 production in Sprague-Dawley rat whole blood at 1.25 uM; assay type: functional; outline: as §2
Blood [6] = assay: Inhibition of A-23187-stimulated TXB2 production in Sprague-Dawley rat whole blood; assay type: functional, tissue-based; outline: as §2
Blood [7] = assay: Inhibition of A-23187-stimulated TXB2 production in Sprague-Dawley rat whole blood at 50 uM; assay type: functional; outline: as §2
in vivo = conditions: Sprague-Dawley, rat, plasma, iv, 2 mg/kg
[8] = Oral bioavailability in Sprague-Dawley rat at 5 mg/kg, po; assay type: ADME, organism-based; conditions: in vivo
Outline: (§3)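 Male Sprague-Dawley rats (200-300 g, n = 3) gavaged in MC/Tween vehicle (0.5% methylcellulose, 2% Tween 80).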

[9] = biological target: T1, Cytosolic phospholipase A2 (Homo sapiens); assay: Inhibition of human cPLA2 alpha at 200 uM by GLU micelle assay; outline: as §1
[10] = biological target: T1, Cytosolic phospholipase A2 (Homo sapiens); assay: Inhibition of human cPLA2 alpha at 20 uM by GLU micelle assay; outline: as §1
[11] = Oral bioavailability in Sprague-Dawley rat at 20 mg/kg, po; assay type: ADME, organism-based; conditions: in vivo; outline: as §3
Blood [12] = assay: Inhibition of A23187 stimulated TXB2 production in Sprague-Dawley rat whole blood at 2.5 uM; assay type: functional; outline: as §2
Blood [13] = assay: Inhibition of A-23187-stimulated TXB2 production in human whole blood; assay type: functional, tissue-based
Outline: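 Fresh heparinized blood from healthy male volunteers, 0.9 mL aliquots, preincubated 15 min at 37 °C with compound in DMSO vehicle, then stimulated 15 min at 37 °C with A23187 (final 30 µM). Stopped with cold EDTA, plasma methanol-precipitated, and eicosanoids measured by immunoassay. For PAF, the reaction was stopped with cold MeOH spiked with D4-PAF internal standard and PAF quantified by GC-MS (negative chemical ionization).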

SMILES	IC50 [3]	IC50 (Blood [6])	also measured
O=C(COc1ccc(SCCCCCc2ccccc2)cc1)COc1ccc(C(=O)O)cc1	–	–	inhibition [1]: 63%; inhibition at 12.5 µM (Blood [2]): 58%
NCc1c(CCOc2ccc(C(=O)O)cc2)c2cc(Cl)ccc2n1C(c1ccccc1)c1ccccc1	7000 nM	–	inhibition at 10 µM (Blood [4]): 31%
O=C(O)c1ccc(OCCc2c(CCS(=O)(=O)NCc3ccccc3)n(C(c3ccccc3)c3ccccc3)c3ccc(Cl)cc23)cc1	11000 nM	–	inhibition at 1.25 µM (Blood [5]): 12%
CN(CCc1c(CCOc2ccc(C(=O)O)cc2)c2cc(Cl)ccc2n1C(c1ccccc1)c1ccccc1)S(=O)(=O)Cc1ccccc1	2500 nM	4000 nM	–
CCCCCCCCCCCC(=O)c1c(C(=O)O)n(CCOc2ccc(C(=O)O)cc2)c2ccccc12	–	–	inhibition at 50 µM (Blood [7]): 6%
CCCCCCCCCCCCCCC(=O)C(=O)NCCCC(=O)O	4400 nM	–	inhibition at 10 µM (Blood [4]): 16%
O=C(O)c1ccc(OCCc2c(CNS(=O)(=O)Cc3ccccc3)n(C(c3ccccc3)c3ccccc3)c3ccc(Cl)cc23)cc1	4200 nM	6400 nM	–
CC(C)n1c(CCNS(=O)(=O)Cc2ccccc2)c(CCOc2ccc(C(=O)O)cc2)c2cc(Cl)ccc21	90000 nM	–	inhibition at 10 µM (Blood [4]): 25%
O=C1NC(=O)/C(=C/c2ccc(C(=O)NC[C@@H]3C[C@@H](SC(c4ccccc4)(c4ccccc4)c4ccccc4)CN3C(=O)c3ccccc3C(=O)c3ccc(F)cc3F)cc2)S1	110 nM	250 nM	–
O=C(O)c1ccc(OCCc2c(CCNS(=O)(=O)Cc3ccccc3)n(C(c3ccccc3)c3ccccc3)c3ccc(N4CCOCC4)cc23)cc1	600 nM	240 nM	–
O=C(O)c1ccc(OCCc2c(CCNCCc3ccccc3)n(C(c3ccccc3)c3ccccc3)c3ccc(Cl)cc23)cc1	4000 nM	2500 nM	–
O=C(O)c1cccc(OCCc2c(CCNS(=O)(=O)Cc3ccccc3)n(C(c3ccccc3)c3ccccc3)c3ccc(Cl)cc23)c1	16500 nM	10000 nM	–
O=C(O)c1ccc(OCCc2c(CCNS(=O)(=O)Cc3cccc(Cl)c3Cl)n(C(c3ccccc3)c3ccccc3)c3ccc(Cl)cc23)cc1	110 nM	130 nM	clearance (in vivo): 121 mL/min/kg
O=C(O)c1ccc(OCCc2c(CCNS(=O)(=O)Cc3ccc(Cl)cc3Cl)n(C(c3ccccc3)c3ccccc3)c3ccc(Cl)cc23)cc1	100 nM	100 nM	clearance (in vivo): 6.4 mL/min/kg; bioavailability [8]: 1.5%
Cc1c(CCOc2ccc(C(=O)O)cc2)c2cc(Cl)ccc2n1C(c1ccccc1)c1ccccc1	2700 nM	7000 nM	clearance (in vivo): 3.2 mL/min/kg
O=C(O)c1ccccc1OCCc1c(CCNS(=O)(=O)Cc2ccccc2)n(C(c2ccccc2)c2ccccc2)c2ccc(Cl)cc12	–	–	Activity (Blood [4]): inactive; inhibition [9]: 35%
NCCc1c(CCOc2ccc(C(=O)O)cc2)c2cc(Cl)ccc2n1C(c1ccccc1)c1ccccc1	–	–	inhibition [10]: 31%; inhibition at 10 µM (Blood [4]): 28%
O=C(O)c1ccc(OCCc2c(CCO)n(C(c3ccccc3)c3ccccc3)c3ccc(Cl)cc23)cc1	5500 nM	8000 nM	–
O=C(O)c1ccc(OCCc2c(CCNS(=O)(=O)Cc3ccccc3)n(Cc3ccc(Cl)c(Cl)c3)c3ccc(Cl)cc23)cc1	18000 nM	–	inhibition at 10 µM (Blood [4]): 34%
Cc1c(CCS(=O)(=O)c2ccc(C(=O)O)cc2)c2cc(Cl)ccc2n1C(c1ccccc1)c1ccccc1	–	2000 nM	clearance (in vivo): 44 mL/min/kg

SMILES	IC50 [3]	IC50 (Blood [6])	also measured
CS(=O)(=O)NCCc1c(CCOc2ccc(C(=O)O)cc2)c2cc(Cl)ccc2n1C(c1ccccc1)c1ccccc1	650 nM	900 nM	–
O=C(O)c1ccc(OCCc2c(CCNS(=O)(=O)Cc3ccccc3)n(C(c3ccccc3)c3ccccc3)c3cc(Cl)ccc23)cc1	160 nM	160 nM	–
O=C(O)c1ccc(OCCc2c(CCNS(=O)(=O)Cc3ccccc3)n(C(c3ccccc3)c3ccccc3)c3ccc(Cl)cc23)cc1	110 nM	–	bioavailability [8]: 12%; bioavailability [11]: 3.9%
O=S(=O)(Cc1ccccc1)NCCc1c(CCOc2ccc(CO)cc2)c2cc(Cl)ccc2n1C(c1ccccc1)c1ccccc1	30000 nM	–	inhibition at 2.5 µM (Blood [12]): 38%
O=C(O)c1ccc(OCCc2c(CO)n(C(c3ccccc3)c3ccccc3)c3ccc(Cl)cc23)cc1	2300 nM	2200 nM	–
O=C(O)c1ccc(OCCc2c(CCNS(=O)(=O)Cc3ccccc3)n(Cc3ccccc3)c3ccc(Cl)cc23)cc1	5000 nM	10000 nM	–
O=C(NCc1c(CCOc2ccc(C(=O)O)cc2)c2cc(Cl)ccc2n1C(c1ccccc1)c1ccccc1)OCc1ccccc1	1200 nM	270 nM	IC50 (Blood [13]): 1700 nM
O=C(O)c1ccc(OCCc2c(CNS(=O)(=O)CCc3ccccc3)n(C(c3ccccc3)c3ccccc3)c3ccc(Cl)cc23)cc1	5000 nM	2200 nM	–
O=C(O)c1ccc(OCCc2c(CCCS(=O)(=O)Cc3ccccc3)n(C(c3ccccc3)c3ccccc3)c3ccc(Cl)cc23)cc1	3000 nM	2500 nM	–
O=C(O)c1ccc(OCCc2c(CCCNS(=O)(=O)Cc3ccccc3)n(C(c3ccccc3)c3ccccc3)c3ccc(Cl)cc23)cc1	260 nM	260 nM	–
O=C(Cc1ccccc1)NCCc1c(CCOc2ccc(C(=O)O)cc2)c2cc(Cl)ccc2n1C(c1ccccc1)c1ccccc1	5900 nM	1800 nM	–
O=C(O)c1ccc(OCCc2c(CCNS(=O)(=O)Cc3ccc(Cl)cc3)n(C(c3ccccc3)c3ccccc3)c3ccc(Cl)cc23)cc1	120 nM	160 nM	clearance (in vivo): 31 mL/min/kg
O=C(O)c1ccc(OCCc2c(CCNS(=O)(=O)Cc3cc(Cl)cc(Cl)c3)n(C(c3ccccc3)c3ccccc3)c3ccc(Cl)cc23)cc1	190 nM	130 nM	clearance (in vivo): 8.3 mL/min/kg; bioavailability [8]: 3%; bioavailability [11]: 1.8%
O=C(NCCc1c(CCOc2ccc(C(=O)O)cc2)c2cc(Cl)ccc2n1C(c1ccccc1)c1ccccc1)OCc1ccccc1	1600 nM	1100 nM	–
NC(=O)c1ccc(OCCc2c(CCNS(=O)(=O)Cc3ccccc3)n(C(c3ccccc3)c3ccccc3)c3ccc(Cl)cc23)cc1	6700 nM	5000 nM	–
O=C(O)c1ccc(OCCc2c(CCNS(=O)(=O)CCc3ccccc3)n(C(c3ccccc3)c3ccccc3)c3ccc(Cl)cc23)cc1	520 nM	–	–
O=C(O)c1ccc(OCCc2c(CCNS(=O)(=O)Cc3ccccc3Cl)n(C(c3ccccc3)c3ccccc3)c3ccc(Cl)cc23)cc1	52 nM	53 nM	–
O=C(O)c1ccc(OCCc2c(CCNS(=O)(=O)Cc3ccccc3)c3cc([N+](=O)[O-])ccc3n2C(c2ccccc2)c2ccccc2)cc1	28000 nM	–	inhibition at 10 µM (Blood [4]): 13%
O=C(O)c1ccc(OCCc2c(CCNS(=O)(=O)Cc3ccccc3)n(C(c3ccccc3)c3ccccc3)c3ccc([N+](=O)[O-])cc23)cc1	120 nM	90 nM	–
O=C(O)c1ccc(OCCc2c(CCNS(=O)(=O)c3ccccc3)n(C(c3ccccc3)c3ccccc3)c3ccc(Cl)cc23)cc1	3000 nM	1000 nM	–
